Measurements from ChEMBL document CHEMBL4513216, “Probing the Open Global Health Chemical Diversity Library for Multistage-Active Starting Points for Next-Generation Antimalarials” (ACS Infect Dis, 2020).

assay: Toxicity liver stage against HepG2, at 10uM; format: cell-based; parameters: test concentration 10 uM, cell line HepG2-A16-CD81EGFP; conditions: human, HepG2-A16-CD81EGFP cells; read-out: INHIBITION
Outline: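 Uninfected HepG2-A16-CD81EGFP cells, 3 × 10^3 per well, 1536-well, plated on prespotted compound at 10 μM final, parasite-free screening media added to match infected plates; puromycin 10 μM positive, DMSO 0.5% negative; run in parallel with 48 h PbLuc assay at 37 °C, 5% CO2; viability by CellTiter-Glo luminescence, normalized to controls.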

| Compound | cytotoxicity at 10 µM |
| --- | --- |
| COc1cccc(C(=O)N2CCCC(c3cc(C)[nH]n3)C2)c1OC (stereo not drawn) | -7.4% |
| CCc1cc(N(C)Cc2[nH]nc3c2CCC3)nc(N2CCOCC2)n1 | 5.51% |
| CC(C)N(C)C(=O)C1CSCN1S(=O)(=O)c1cccs1 (stereo not drawn) | -5.96% |
| CCN(CC)c1ccc(CNC(=O)c2cnc(C)cn2)cn1 | 6.21% |
| Cc1nc(CNC2(C(=O)OC(C)(C)C)CCCC2)oc1C | -0.457% |
| O=c1cc2c(nn1CN1CCN(c3cccc(Cl)c3)CC1)CCC2 | -3.19% |
| COCc1nc(N2CCC(CCO)CC2)c2cnn(C)c2n1 | 1.22% |
| Cc1nsc(NC(=O)NC2CCN(C)CC2)n1 | -10.7% |
| NC(=O)CN(C(=O)Cc1ccc(C(F)(F)F)cc1)C1CCCC1 | -3.41% |
| CN(Cc1ccc(Cl)cc1)S(=O)(=O)N(C)Cc1cnn(C)c1 | 16.5% |
| Cc1nnc([C@H]2CC[C@@H]3[C@@H](CCN3CC3CCOCC3)O2)o1 | 10.1% |
| O=C(c1cccc(F)c1)N1C[C@@H](CN2CCCCC2)[C@@H](CO)C1 | 3.78% |
| COc1cccc2cc(CNC(=O)N3CCCC(O)C3)oc12 (stereo not drawn) | -8.8% |
| Cn1ccnc1SCCNC(=O)CC1CCc2ccccc21 (stereo not drawn) | -3.05% |
| O=C(Cc1csc(-c2ccoc2)n1)NCCCN1CCCCC1 | 12.6% |
| Cc1ccc(N2CC[C@@H]3[C@@H]2CCN3C(=O)Cc2ccccc2)nn1 | -93.1% |
| Cc1ccc(NC(=O)N2CC(C(=O)NC(C)C)C3(CCOCC3)C2)cc1 (stereo not drawn) | -74.3% |
| CC(=O)N1CCC(C(=O)NCc2ncc(-c3ccccc3)o2)CC1 | -63.8% |
| CCS(=O)(=O)CCNC(=O)NC(C)c1ccc(C)s1 (stereo not drawn) | -8.64% |
| CCc1ccc(C2COCCN2C(=O)Nc2cccc(C(C)=O)c2)o1 (stereo not drawn) | -7.13% |
| NC(=O)NC(=O)CCn1ccc(-c2ccc(F)cc2)n1 | 4.19% |
| Cc1nc(N2CCC(C(O)c3nccn3C)CC2)c2sccc2n1 (stereo not drawn) | -19.5% |

| Compound | cytotoxicity at 10 µM |
| --- | --- |
| N#Cc1cccc(C(=O)N2CCC3(CCC(=O)N(C4CC4)C3)CC2)c1 | 0.194% |
| CC(=O)N1CCCC(c2ccc(Cc3ccccc3)cn2)C1 (stereo not drawn) | -20.6% |
| CC(=O)N1[C@H](Cn2cncn2)C[C@@H]2CN(C(=O)NC3CC3)CC[C@@H]21 | -5.16% |
| CC(=O)N(Cc1noc(C)n1)C1CCN(Cc2cc(C)on2)C1 (stereo not drawn) | 4.38% |
| O=c1cccnn1CC1CN(c2ncc(F)cn2)Cc2nccn2C1 (stereo not drawn) | 4.65% |
| CN(C)c1cccc(C(=O)N2CCn3c(nnc3C3CC3)C2)c1 | 0.7% |
| O=C(C1CCOC1)N1CCC2(CC1)COCCN(Cc1ccncc1)C2 (stereo not drawn) | -86% |
| Cc1ccccc1OCCC(=O)NC(C)c1nnc2n1CCCCC2 (stereo not drawn) | -12.3% |
| O=C(CCCOc1ccc(F)cc1F)N1CCCC1Cn1cccn1 (stereo not drawn) | -5.67% |
| Cc1nnc2n1CCN(C(C)c1nnc(-c3cccs3)o1)C2 (stereo not drawn) | -11.2% |
| Nc1nc(N)c2c(n1)OC1(CCCN(Cc3nccs3)CC1)C2 (stereo not drawn) | -2.25% |
| CS(=O)(=O)NC(=O)c1ccn(-c2ccccc2Cl)n1 | -4.27% |
| CCc1c(C)nc2cc(C3CCN(Cc4cccnc4)C3)nn2c1O (stereo not drawn) | -25.4% |
| Cc1cccc(NC(=O)c2ccc(OCc3nnnn3C)cc2)n1 | -34.1% |
| COc1cccc(CN(C)C(=O)CCC(=O)c2ccc(Cl)cc2)c1OC | -1.1% |
| CNC(=O)C1(C)CCCN1Cc1cnn(C)c1C (stereo not drawn) | 5.45% |
| Cn1nc(C(=O)NCCc2ccc(OC3CCCC3)cc2)ccc1=O | -2.61% |
| Cn1nccc1CNC(=O)C1CCCCC1 | 7.89% |
| Cc1nn(C)c(N(C)C)c1CNCCOc1ccc2c(c1)OCO2 | -1.34% |
| CC(=O)N1CCC2(CCN(CC(C)C)C2)C1 (stereo not drawn) | 5.41% |
| CN(Cc1ncnn1C)C(=O)Nc1ccc(OC(F)F)cc1 | -0.778% |
| Cc1ncc(CN2CCC3(CC2)CC(=O)N(C)C3)cn1 | 9.8% |

| Compound | cytotoxicity at 10 µM |
| --- | --- |
| Cc1cc(-c2cnc(N3CCSCC3)nc2C(C)C)on1 | 16.8% |
| Cc1ccccc1CSc1nc(N)cc(N2CC[C@@H](O)C2)n1 | 0.28% |
| Cc1ccc(C)c(C(C)NC(=O)N2CCC(n3cncn3)CC2)c1 (stereo not drawn) | -8.78% |
| Cc1ccc(C(NC(=O)Cn2cc(C3CC3)nn2)C2CC2)cc1 (stereo not drawn) | -5.36% |
| O=C(c1cscn1)N1C[C@@H]2C[C@@H](c3nnc(C4CC4)o3)O[C@@H]2C1 | -16.9% |
| O=C(O)C(c1ccc2[nH]ccc2c1)N1CCOCC1 (stereo not drawn) | 13.1% |
| Cc1[nH]c2ccccc2c1-c1ccnc(NCCN2CCCCC2)n1 | -1.36% |
| CCS(=O)(=O)N1CCC2(CC1)CC[C@@]1(C(=O)NC)CN(C(C)=O)C[C@@H]21 | 6.1% |
| CC(=O)N1CCC[C@@H](NCc2cccc(F)c2)[C@@H]1c1ccc(C)s1 | -24.2% |
| O=C(c1ccsc1)N1CCO[C@@H]2CN(Cc3cccs3)C[C@@H]2C1 | -133% |
| COc1ccnc(N2CCN(C(=O)c3cccc(C#N)c3)CC2)n1 | -18.2% |
| NCC1CCC(C(NC(=O)CC2CCCCC2)c2ccccn2)CC1 (stereo not drawn) | -7.19% |
| O=C(O)c1cc(S(=O)(=O)N2CCOc3ccccc32)ccc1F | -2.94% |
| CNC(=O)c1ccc(-c2ccc(CNS(=O)(=O)N(C)C)cc2)nc1C | -2.05% |
| Cc1noc(C)c1CNC1CCN(c2ccccc2OC(F)F)C1 (stereo not drawn) | 9.5% |
| Cn1ncc2c1CCCC2NCc1cc(Br)cs1 (stereo not drawn) | -0.481% |
| COc1cc(CNc2cnn(C)c2)cc2c1OCCO2 | -10.8% |
| CSCc1cccc(S(=O)(=O)N2CCCC2)c1 | 8.49% |
| N#Cc1ccc(F)cc1Cn1cnc(C2CCC2)cc1=O | 15.4% |
| Cc1c(C(=O)N2CCC3(CCCN(CC4CC4)C3=O)C2)ccn1C (stereo not drawn) | -3.92% |
| CCn1cc(CNCC(c2ccc(C)s2)N2CCOCC2)cn1 (stereo not drawn) | -8.65% |
| O=C(C1CCCO1)N1C[C@@H]2CCN(c3cnccn3)C[C@@H]2C1 (stereo partly drawn) | -0.832% |

| Compound | cytotoxicity at 10 µM |
| --- | --- |
| Cc1nnc(CNC(=O)CC2CCc3ccccc32)o1 (stereo not drawn) | 1.58% |
| Cn1ccnc1C(=O)N1CCC2(CCN2CC2CC2)C1 (stereo not drawn) | 11.8% |
| NC(=O)CN1CCC2(CC1)C[C@@H](O)[C@H](c1ccccc1)NC2=O | -23% |
| N#CCc1ccc(NC(=O)N[C@H](CO)Cc2ccc(O)cc2)cc1 | -1.8% |
| CC(=O)N1CCN(C(=O)NCc2ccccc2Cn2cncn2)CC1 | 0.0453% |
| CN1CCCC1CNC(=O)CCOc1ccc(Cl)cc1 (stereo not drawn) | -4.31% |
| CN1[C@@H](c2ccccc2)[C@@H](C(=O)NCc2ccccn2)C[C@@]1(C)C(=O)O | -3.8% |
| CCc1nc(C2CCCN(c3ncc(Br)cn3)C2)no1 (stereo not drawn) | 1.47% |
| O=C(Nc1ccc(F)cc1)C1CCN(Cc2noc(C3CC3)n2)CC1 | 4.05% |
| O=C(c1ccc2c(c1)COC2)N1CCCC(n2cncn2)C1 (stereo not drawn) | -20.6% |
| CS(=O)(=O)N1CCCN(c2nccn3cnnc23)CC1 | -8.85% |
| CN(Cc1cccc(CCN)c1)Cc1cccc2ncccc12 | 7.82% |
| c1cc(CNCc2ccnc(N3CCOCC3)c2)c2c(c1)OCCCO2 | 7.82% |
| O=C(COCCOc1ccccc1)NC1CCN(C(=O)C2CC2)CC1 | -7.67% |
| CCN1C[C@H]2CCN(C(=O)Nc3ccccc3C)CC[C@H]2S1(=O)=O | 1.08% |
| CC(C)c1nnc(CN2CCc3ccc(S(N)(=O)=O)cc32)o1 | 3.2% |
| CSCC(C)(O)CNS(=O)(=O)c1cccc(C)c1 (stereo not drawn) | -2.85% |
| CCc1[nH]ncc1C(=O)N1CCCN(Cc2cnn(C(C)C)c2)CC1 | -12% |
| CC(c1cccc(S(N)(=O)=O)c1)N(C)CCOC(C)(C)C (stereo not drawn) | -32.8% |
| Cc1cnn(C(C)C2CC2)c1NC(=O)c1ccncc1 (stereo not drawn) | -8.48% |
| CC(=O)N1[C@H](CN(C)C)C[C@@H]2CN(C(=O)c3ccno3)CC[C@@H]21 | 4.35% |
| O=C(Cn1cc(C(=O)O)ccc1=O)Nc1ccc(Cl)cc1F | -6.94% |

| Compound | cytotoxicity at 10 µM |
| --- | --- |
| Cc1nc(CC(=O)N2CCN(CCOc3ccccc3)CC2)cs1 | -15.2% |
| CCn1cc(CN2CCCN(C(=O)c3ccc(C#N)cc3)CC2)cn1 | 1.8% |
| CC(C)Nc1ncnc2c1CCN(C(=O)Cc1ccccn1)CC2 | 3.3% |
| Cc1nc(C(=O)N(C)CC2CC2)nn1-c1ccccc1C(C)C | 5.38% |
| O=S(=O)(C1CC1)N1CCO[C@H]2[C@H](OCCN3CCCC3)CC[C@@H]21 | -5.63% |
| O=C(O)c1ccc(CNC(=O)C2CCN(C(=O)C3CCC3)CC2)s1 | 0.993% |
| Cc1ncc(-c2ccnc(N3CCC[C@@H]3CO)n2)c(-c2cccnc2)n1 | -8.49% |
| Cc1cc(F)c2c(c1)CCCN2Cc1nc2c(cnn2C)c(=O)[nH]1 | 1.89% |
| Cc1nc(NCc2ccco2)nc2c1COCC21CCNC1 (stereo not drawn) | 10.3% |
| CCNC(=O)CN1CCC(c2cc(OC)cc(OC)c2)C1 (stereo not drawn) | -5.66% |
| CCO[C@@H]1CO[C@@]2(CCCN(C(=O)COc3ccccc3OC)C2)C1 | 3.51% |
| O=C(c1cnccn1)N1CCN2C[C@H](OCc3ccccn3)C[C@H]2C1 | -0.746% |
| CN(Cc1cccnc1)C1CC2(CCN(C(=O)c3ccnnc3)CC2)C1 | 5.41% |
| CCS(=O)(=O)NCCN1CCN(C(C#N)c2ccccc2)CC1 (stereo not drawn) | -4.04% |
| COC(C)(C)CNC(=O)N1CCC(n2ccc(C(F)(F)F)n2)CC1 | -2.41% |
| Cn1ccc(C(=O)N2CCN(Cc3ccccc3F)CC2)cc1=O | -1.44% |
| Cc1cc(C(=O)N2CC[C@H]3[C@@H]2CCC(=O)N3c2ccccc2)no1 | -113% |
| Cc1cccc(CS(=O)(=O)CC(O)Cn2cccn2)c1 (stereo not drawn) | -2.07% |
| Cc1n[nH]c(C)c1-c1cc(-c2ccc[nH]2)nc(N)c1C#N | 12.4% |
| O=C(Cc1cccc(F)c1)NCCNCc1cccc(O)c1 | -9.5% |
